According to ChEMBL document CHEMBL4725371, “A Novel Redox Modulator Induces a GPX4-Mediated Cell Death That Is Dependent on Iron and Reactive Oxygen Species” (J Med Chem, 2020):
Activity calls are given as the source filed them. The calls are words filed in the database; no cut-off is given here.

Assays:
MIA PaCa-2 [1] = assay: Inhibition of colony formation in human MIA PaCa-2 cells at 0.4 to 0.8 uM measured after 7 to 9 days in presence of necroptosis inhibitor necrostatin-1 by crystal violet staining based assay; format: functional, cell-based; conditions: dose microM 0.4-0.8, time day 7-9
Method in brief: (§1)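 Cells seeded overnight in 96-well plates at 300 cells/well (MIA PaCa-2) or 600 cells/well (BxPC-3), in RPMI 1640 with 10% FBS. Inhibitor added 1 h before compound, then continuous exposure for 7–9 days until control wells were 80–90% confluent. Stained with 0.05% crystal violet for 30 min, imaged after overnight drying and quantified.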

MIA PaCa-2 [2] = assay: Inhibition of colony formation in human MIA PaCa-2 cells at 0.25 to 1 uM measured after 7 to 9 days in presence of caspase-dependent apoptosis inhibitor Z-VAD by crystal violet staining based assay; format: functional, cell-based; conditions: dose microM 0.25-1, time day 7-9; method in brief: as §1
MIA PaCa-2 [3] = assay: Cytotoxicity against human MIA PaCa-2 cells transfected with GPX4 siRNA measured after 72 hrs by MTT assay; format: functional, cell-based
MIA PaCa-2 [4] = assay: Down regulation of PNPT1 expression in human MIA PaCa-2 cells at 3 times IC50 measured after 4 hrs in presence of NAC by proteomics analysis; format: functional, cell-based
MIA PaCa-2 [5] = assay: Induction of DNA damage in human MIA PaCa-2 cells assessed as increase in H2AX phosphorylation at 1 to 1.5 uM measured after 4 hrs by Western blot analysis; format: functional, cell-based; conditions: dose microM 1-1.5, time 4.0 hrs
Method in brief: (§2)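 Cells were treated 4 h at the stated concentrations and lysed in RIPA with protease and phosphatase inhibitors. 25 μg protein was resolved on 10% SDS gels, transferred to PVDF and probed for STAT3, pSTAT3, pH2AX and GAPDH. Detection used fluorescent secondary antibodies, with normalisation to loading control.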

MIA PaCa-2 [6] = assay: Down regulation of LRPPRC expression in human MIA PaCa-2 cells at 3 times IC50 measured after 4 hrs in presence of NAC by proteomics analysis; format: functional, cell-based
MIA PaCa-2 [7] = assay: Induction of reactive oxygen species in human MIA PaCa-2 cells assessed as reduction in GSH to GSSG ratio at 1.5 to 6 uM measured after 2 to 4 hrs by GSH/GSSG-glo assay; format: functional, cell-based; conditions: dose microM 1.5-6, time hrs 2-4
Method in brief: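 GSH/GSSG-Glo luminescent assay: 15,000–20,000 MIA PaCa-2 cells per well, attached overnight, treated 2 h and 4 h. Cells were lysed with total or oxidized glutathione reagent, then luciferin generation (30 min, room temperature) and detection reagents added. Luminescence was read after 15 min. Ratio was computed from net RLU as (total − GSSG)/(GSSG/2).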

MIA PaCa-2 [8] = assay: Down regulation of PNPT1 expression in human MIA PaCa-2 cells at 3 times IC50 measured after 4 hrs in presence of NQO1 inhibitor dicoumarol by proteomics analysis; format: functional, cell-based
MIA PaCa-2 [9] = assay: Down regulation of LRPPRC expression in human MIA PaCa-2 cells at 1.2 uM measured after 24 hrs by proteomics analysis; format: functional, cell-based
Method in brief: (§3)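 MIA PaCa-2 cells were treated with 1.2 μM compound or DMSO for 24 h and lysed in RIPA buffer. 75 μg protein per sample was run in duplicate by TMT10plex-labelled proteomics. Abundance ratio was taken as treatment over control. Changes of at least 1.5-fold at FDR < 0.05 were scored.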

MIA PaCa-2 [10] = assay: Down regulation of PNPT1 expression in human MIA PaCa-2 cells at 1.2 uM measured after 24 hrs by proteomics analysis; format: functional, cell-based; method in brief: as §3
[11] = Drug metabolism in mouse plasma assessed as 7-hydroxy-6-[4-(4-methylpiperazin-1-yl)anilino]-6,7-dihydroquinazoline-5,8-dione formation at 500 uM measured after 0.5 hrs by LC-MS/MS analysis; format: ADME, cell-free
Method in brief: (§4)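 Compound (500 μM DMSO stock, 1 μL per 500 μL) was incubated in pooled mouse plasma. Samples were taken at 0.5 h and metabolites identified by LC-MS/MS.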

[12] = molecular target: T1, Phospholipid hydroperoxide glutathione peroxidase GPX4 (Homo sapiens) (UniProt P36969); assay: Binding affinity to GPX4 in human MIA PaCa-2 cells assessed as protein destabilization by measuring melting temperature at 100 uM measured after 1 hr by thermal shift assay (reference value: 60.34 degreeC); format: cell-based
T1 sequence (whole entry): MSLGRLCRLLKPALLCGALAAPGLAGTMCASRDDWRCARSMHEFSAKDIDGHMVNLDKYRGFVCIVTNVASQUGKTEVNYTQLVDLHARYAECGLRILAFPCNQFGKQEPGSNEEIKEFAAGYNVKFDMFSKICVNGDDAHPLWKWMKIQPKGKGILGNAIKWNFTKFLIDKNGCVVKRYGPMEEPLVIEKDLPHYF

[13] = Drug metabolism in mouse plasma assessed as 6-[4-[(2R)-2-hydroxy-4-methyl-piperazin-1-yl]anilino]quinazoline-5,8-dione formation at 500 uM measured after 0.5 hrs by LC-MS/MS analysis; format: ADME, cell-free; method in brief: as §4
[14] = molecular target: Signal transducer and activator of transcription 3 (Homo sapiens) (UniProt P40763); assay: Inhibition of STAT3 phosphorylation in human PANC-1 cells at 1.2 to 1.8 uM measured after 4 hrs by Western blot analysis; format: cell-based; conditions: dose microM 1.2-1.8, time 4.0 hrs; method in brief: as §2
PANC-1 [15] = assay: Synergistic inhibition of colony formation in human PANC-1 cells at 0.25 to 0.5 uM measured after 24 hrs in presence of olaparib by crystal violet staining based assay; format: functional, cell-based; conditions: dose microM 0.25-0.5, time 24.0 hrs
Method in brief: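 Colony formation in 96-well plates seeded at 300 (MIA PaCa-2) or 600 (PANC-1) cells/well. Napabucasin, As2O3 or olaparib added 1 h before test compound; drugs on cells 24 h. Plates kept until controls were 80–90% confluent (7–9 days), then stained with 0.05% crystal violet and quantified. Synergy scored by HSA and Bliss models.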

MIA PaCa-2 [16] = assay: Induction of reactive oxygen species in human MIA PaCa-2 cells at 5 to 10 uM measured up to 4 hrs by CM-H2DCFDA dye based fluorescence assay; format: functional, cell-based; conditions: dose microM 5-10, time hrs <=4, TDE = time-dependent effect
Method in brief: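 1.8 × 10⁴ cells per well were attached overnight, then loaded with 10 μM CM-H2DCFDA in HBSS for 40 min at 37 °C and washed. Compounds were added in HBSS. Fluorescence was read at Ex 483 / Em 530 nm. TBHP was the positive control. NAC at 3 mM was used where stated.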

[17] = Drug metabolism in mouse plasma assessed as 6-[4-[(3S,5R)-3,5-dihydroxy-4-methyl-piperazin-1-yl]anilino]quinazoline-5,8-dione formation at 500 uM measured after 0.5 hrs by LC-MS/MS analysis; format: ADME, cell-free; method in brief: as §4
MIA PaCa-2 [18] = assay: Inhibition of colony formation in human MIA PaCa-2 cells at 0.4 to 0.8 uM measured after 7 to 9 days in presence of iron chelator deferasirox by crystal violet staining based assay; format: functional, cell-based; conditions: dose microM 0.4-0.8, time day 7-9; method in brief: as §1
PANC-1 [19] = assay: Induction of DNA damage in human PANC-1 cells assessed as increase in H2AX phosphorylation at 1.2 to 1.8 uM measured after 4 hrs by Western blot analysis; format: functional, cell-based; conditions: dose microM 1.2-1.8, time 4.0 hrs; method in brief: as §2

Signal transducer and activator of transcription 3 (Homo sapiens), sequence (P40763 whole entry): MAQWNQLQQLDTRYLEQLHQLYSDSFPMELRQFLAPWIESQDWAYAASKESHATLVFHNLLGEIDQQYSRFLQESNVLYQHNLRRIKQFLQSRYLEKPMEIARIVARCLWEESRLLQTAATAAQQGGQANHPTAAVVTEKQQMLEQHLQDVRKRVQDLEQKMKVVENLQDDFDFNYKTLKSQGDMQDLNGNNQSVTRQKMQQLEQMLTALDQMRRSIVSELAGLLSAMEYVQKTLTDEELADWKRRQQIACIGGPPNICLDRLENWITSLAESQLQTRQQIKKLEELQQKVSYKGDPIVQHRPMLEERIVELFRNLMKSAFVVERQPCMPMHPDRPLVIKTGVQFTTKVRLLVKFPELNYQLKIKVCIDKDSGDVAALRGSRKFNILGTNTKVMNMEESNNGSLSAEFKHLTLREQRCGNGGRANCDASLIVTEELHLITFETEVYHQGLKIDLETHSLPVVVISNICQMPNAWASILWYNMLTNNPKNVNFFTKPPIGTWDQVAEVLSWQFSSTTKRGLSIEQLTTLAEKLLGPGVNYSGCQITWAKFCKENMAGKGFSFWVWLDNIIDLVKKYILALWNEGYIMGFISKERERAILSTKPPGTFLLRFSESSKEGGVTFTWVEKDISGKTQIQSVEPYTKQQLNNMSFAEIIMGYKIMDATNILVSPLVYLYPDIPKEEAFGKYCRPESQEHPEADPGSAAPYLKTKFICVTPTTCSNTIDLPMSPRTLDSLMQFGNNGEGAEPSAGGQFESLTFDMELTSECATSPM

CN1CCN(c2ccc(NC3=CC(=O)c4ncncc4C3=O)cc2)CC1
inhibition (MIA PaCa-2 [1]): Active
inhibition (MIA PaCa-2 [2]): Active
Activity (MIA PaCa-2 [3]): inactive
Activity (MIA PaCa-2 [4]): Active
Activity (MIA PaCa-2 [5]): Active
Activity (MIA PaCa-2 [6]): Active
Activity (MIA PaCa-2 [7]): Active
Activity (MIA PaCa-2 [8]): inactive
Activity (MIA PaCa-2 [9]): Active
Activity (MIA PaCa-2 [10]): Active
Drug metabolism [11]: Metabolite_Detected
Tm [12]: 57.6 °C
Drug metabolism [13]: Metabolite_Detected
inhibition [14]: Active
inhibition (PANC-1 [15]): Active
Activity (MIA PaCa-2 [16]): Tde
Drug metabolism [17]: Metabolite_Detected
inhibition (MIA PaCa-2 [18]): inactive
Activity (PANC-1 [19]): Active
